Experimental data reported in ChEMBL document CHEMBL1208758, “GPR109a agonists. Part 2: pyrazole-acids as agonists of the human orphan G-protein coupled receptor GPR109a” (Bioorg Med Chem Lett, 2010).

Key:
[1] = Volume of distribution at steady state in C57BL/6 mouse at 2 mg/kg, po and 1 mg/kg, iv; assay type: ADME, organism-based; conditions: in vivo, read-out: Vdss
How it was run: (§1)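 Pharmacokinetics in C57BL/6 mice: single dose 1 mg/kg iv or 2 mg/kg po.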

[2] = Oral bioavailability in C57BL/6 mouse at 2 mg/kg; assay type: ADME, organism-based; conditions: in vivo; how it was run: as §1
[3] = Plasma clearance in C57BL/6 mouse at 2 mg/kg, po and 1 mg/kg, iv; assay type: ADME, organism-based; how it was run: as §1
Mus musculus = experiment: Reduction in plasma free fatty acid level in C57BL/6 mouse at 10 mg/kg, ip after 15 mins; assay type: functional; parameters: scale not given: the % may be the effect or the level left; conditions: route intraperitoneal
How it was run: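 Male C57BL/6 mice, six per group, single 10 mpk ip dose; plasma free fatty acids measured 15 min after dosing and reported as percent reduction. Niacin given at 100 mpk ip as comparator.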

[4] = Half life in C57BL/6 mouse at 2 mg/kg, po and 1 mg/kg, iv; assay type: ADME, organism-based; conditions: in vivo; how it was run: as §1

Structure (SMILES) | Vd [1] | bioavailability [2] | clearance [3] | Activity (Mus musculus) | half-life [4]
O=C(O)c1n[nH]c2c1CC(c1cc(F)cc(F)c1F)C2 (centres undefined) | 9.3 L/kg | 53% | 24 mL/min/kg | – | –
Fc1cc(F)c(F)c(C2Cc3[nH]nc(-c4nnn[nH]4)c3C2)c1 (centres undefined) | – | – | – | 21% | –
Cn1nccc1C1Cc2[nH]nc(C(=O)O)c2C1 (centres undefined) | 4.2 L/kg | 27% | 86 mL/min/kg | 41% | 2.3 h
